From PubChem BioAssay
CendR NRP1 mod = modulators of CendR peptide binding to NRP-1, primary screen, biochemical, fluorescence polarization, uHTS; Neuropilin-1 (Homo sapiens), O14786; FAM-RPARPAR peptide binding to NRP-1; inhibition, % at 25 µM; 360,000 compounds, 0.85% hits; AID 602438, 2012;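 active = inhibition or corrected inhibition above about 18%, plus a signal ratio from 0.5 to 1.5, limit read from the data, passing the limit was not always enough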
MT1-MMP act inh = blockers of MT1-MMP proenzyme processing, primary screen, HT1080 RFP-PRO-GFP cells, GFP/RFP fluorescence | GFP/RFP ratio change, % at 20 µM | AID 651647, 2012 | 360,000 compounds, 0.061% hits | GFP/RFP ratio fluorescence, overnight; percent of plate control window, DMSO zero;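 active = GFP/RFP ratio change of at least 30% with cell ATP level not reduced by more than half and red fluorescence within 50% of control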
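Test system: HT1080 cells expressing an RFP-PRO-GFP fluorescent reporter construct / Compound dosing: single-point 20 µM compound, 1% DMSO / Schedule: cells overnight before dosing, compound overnight, 37 °C, 5% CO2 / Evaluation: GFP/RFP fluorescence ratio / Control set: DMSO and RFP-L50D-GFP cell wells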
beta cell repl = inducers of MIN6 beta-cell proliferation, primary screen, ATP luminescence, uHTS. MIN6 cells proliferation, ATPlite luminescence, 48 h; cells starved in 0.2% serum; 100% = growth in 10% serum. 330,000 compounds, 0.29% hits. proliferation, % at 10 µM. AID 2380, 2010;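 active = compounds whose signal lies at least 3.5 SD above the mean of all wells on their plate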;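 also: 0% = DMSO-treated cells in low-serum medium and 100% = 10% serum control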
Myeloid diff 2 = induction of myeloid progenitor differentiation, primary screen, cell-based, flow cytometry, MLPCN library | ER-HoxA9 myeloid progenitors, lysozyme-GFP differentiation | calls only at 10 µM | 360,000 compounds, 1% hits;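 active = normalized GFP-positive differentiation at or above the plate's own cutoff, the solvent-only control mean plus 3 SD; inconclusive = no clear call, values can overlap the other calls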;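 also: cells exposed to compound for four days before flow analysis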
SENP1 inh = human SENP1 catalytic domain inhibitors, primary screen, biochemical, FRET, uHTS | inhibition, % at 10 µM | 360,000 compounds, 0.21% hits | recombinant SENP1 catalytic domain, CyPet-SUMO1-YPet FRET cleavage | Sentrin-specific protease 1 (Homo sapiens), Q9P0U3;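 active = inhibition at least 30% at 10 µM, raw YFP signal under a set limit, fluorescence ratio 0.5 to 1.5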;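 also: 0% = enzyme with DMSO and 100% = no enzyme wells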
Target sequence (Q9P0U3 419-644 limits assumed): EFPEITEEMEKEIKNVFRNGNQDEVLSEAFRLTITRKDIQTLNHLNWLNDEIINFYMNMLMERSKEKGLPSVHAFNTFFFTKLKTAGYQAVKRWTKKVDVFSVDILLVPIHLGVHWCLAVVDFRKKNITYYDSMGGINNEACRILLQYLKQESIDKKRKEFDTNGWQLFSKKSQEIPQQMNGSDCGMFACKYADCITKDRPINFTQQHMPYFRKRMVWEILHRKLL
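Material: hSENP1 catalytic domain, recombinant; medium: Tris pH 8 with BME, BSA, NP40 and catalase; compound: single concentration of 10 µM compound, 0.5% DMSO final; technique: FRET read of cyan and yellow fluorescence; timing: 50 min enzyme reaction, room temperature, light-protected; reagent: SFCypet-SUMO1-SFYpet substrate at 25 nM; control set: no-enzyme low, enzyme-DMSO high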
DAGLB inh = DAGLB lipase inhibitors, primary screen, biochemical, fluorescence, HTS; Diacylglycerol lipase-beta (Homo sapiens), Q8NCG7; HEK293T DAGLB membrane lysate, EnzChek fluorogenic substrate; inhibition, % at 5.17 µM; 340,000 compounds, 0.059% hits; AID 504411, 2011; in the data active = inhibition above about 34%;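 also: 0% = enzyme with vehicle and 100% = wells lacking enzyme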
Active calls of the source: *. Compounds with a hit are over-represented: about 2.4% of the library has one in this group of screens.

N#Cc1ccc(OCC(=O)OCC(=O)Nc2cc(C(F)(F)F)ccc2N2CCOCC2)cc1 was read as CendR NRP1 mod 20, MT1-MMP act inh -3, beta cell repl 0, Myeloid diff 2 inactive, SENP1 inh 3 and DAGLB inh 1.
Screening Cc1sc2nc(COC(=O)c3cccc(OC(F)F)c3)[nH]c(=O)c2c1C returned CendR NRP1 mod -4, MT1-MMP act inh 8, beta cell repl 0, Myeloid diff 2 inactive, SENP1 inh 2 and DAGLB inh 0.
Screening COc1cc(Nc2cccc(-c3ccccc3)n2)cc(OC)c1OC returned CendR NRP1 mod 30*, MT1-MMP act inh 3, Myeloid diff 2 inactive and SENP1 inh 1.
For CCCN(C(=O)c1ccc(OCC(C)C)cc1)c1c(N)n(Cc2ccccc2)c(=O)[nH]c1=O the results were CendR NRP1 mod -14, MT1-MMP act inh 0, beta cell repl -2, Myeloid diff 2 inactive, SENP1 inh -2 and DAGLB inh -2.
For CCOC(=O)c1c(N)nn(C(=O)C(C)C)c1-c1ccccc1 the results were CendR NRP1 mod 22*, MT1-MMP act inh -4, beta cell repl 2, Myeloid diff 2 inactive, SENP1 inh -3 and DAGLB inh -8.
Cc1ccc2oc(=O)c(/C=C(\O)c3ccccc3)nc2c1 was read as CendR NRP1 mod 42*, MT1-MMP act inh 7, beta cell repl -3, Myeloid diff 2 inactive, SENP1 inh -4 and DAGLB inh 3.
Screening COc1ccc(S(=O)(=O)N2C3CCC2CC(NC(=O)NC2CCCCC2)C3)cc1 (stereo unspecified) returned CendR NRP1 mod -8, MT1-MMP act inh -4, beta cell repl -2, Myeloid diff 2 inactive, SENP1 inh 2 and DAGLB inh 1.
`Cc1ccc(/C=N/NC(=O)CSc2nnc(-c3ccc(Cl)cc3)n2-c2ccccc2)o1` gave CendR NRP1 mod 43*, MT1-MMP act inh 3, beta cell repl 1, Myeloid diff 2 inactive, SENP1 inh 1 and DAGLB inh 0.
`N/C(=N\S(=O)(=O)c1cccs1)c1ccccc1Cl` gave CendR NRP1 mod 5, MT1-MMP act inh -3, beta cell repl -3, Myeloid diff 2 inactive, SENP1 inh 2 and DAGLB inh -1.
Screening COc1ccc(-n2nnnc2SC(C)C(=O)NC2CCCC2)cc1 (stereo unspecified) returned CendR NRP1 mod 20*, MT1-MMP act inh -2, beta cell repl -3, Myeloid diff 2 inactive, SENP1 inh 0 and DAGLB inh -3.
For COc1ccc(-c2noc(-c3ccccc3C(=O)N3CCOCC3)n2)cc1 the results were CendR NRP1 mod 26*, MT1-MMP act inh -6, beta cell repl 0, Myeloid diff 2 inactive, SENP1 inh 1 and DAGLB inh -1.
Screening C[C@@H]([C@H](O)c1ccccc1)N(C)C(=S)Nc1ccccc1 returned CendR NRP1 mod -4, MT1-MMP act inh 6, beta cell repl -2, Myeloid diff 2 inactive, SENP1 inh 9 and DAGLB inh -4.
`COc1cc(C=CC(=O)c2cc(OC)c(OC)c(OC)c2)cc(OC)c1OC` gave CendR NRP1 mod 6, MT1-MMP act inh 8, Myeloid diff 2 inconclusive, SENP1 inh 1 and DAGLB inh -2.
Screening N#C/C(=C\c1ccc(Cl)cc1)c1nc(-c2ccco2)cs1 returned CendR NRP1 mod -22, MT1-MMP act inh 0, beta cell repl -1, Myeloid diff 2 active, SENP1 inh -48 and DAGLB inh -3.
For CCOC(=O)C1=C(C)N(CCCC(=O)O)C(=O)NC1c1ccccc1 (stereo unspecified) the results were CendR NRP1 mod 30*, MT1-MMP act inh 4, beta cell repl -2, Myeloid diff 2 inactive, SENP1 inh 0 and DAGLB inh -2.
`O=C(CN1CCOCC1)N/N=C/C=C/c1ccccc1` gave CendR NRP1 mod 2, MT1-MMP act inh -1, beta cell repl 8.9*, Myeloid diff 2 inactive, SENP1 inh 2 and DAGLB inh -1.
`Cc1ccccc1NC(=O)c1ccco1` gave CendR NRP1 mod 1, MT1-MMP act inh 0, beta cell repl 0, Myeloid diff 2 inactive, SENP1 inh 1 and DAGLB inh -3.
`CO/N=C/NC(=O)c1c(OC)ccnc1Oc1ccccc1` gave CendR NRP1 mod 26*, MT1-MMP act inh 4, beta cell repl 0, Myeloid diff 2 inactive, SENP1 inh 3 and DAGLB inh 0.
Screening O=C(COc1ccc(S(=O)(=O)N2CCCCC2)cc1Cl)N1CCCC1 returned CendR NRP1 mod 1, MT1-MMP act inh -2, beta cell repl -1, Myeloid diff 2 active, SENP1 inh -2 and DAGLB inh -2.
Screening COc1ccc(S(=O)(=O)N2CCCCCC2)cc1N returned CendR NRP1 mod 5, MT1-MMP act inh -4, beta cell repl -2, Myeloid diff 2 inactive, SENP1 inh 1 and DAGLB inh 1.
COc1ccc2oc(-c3ccc(C)c(NC(=O)CSc4ccc(Cl)cc4)c3)nc2c1 was read as CendR NRP1 mod 4, MT1-MMP act inh 3, beta cell repl -2, Myeloid diff 2 active, SENP1 inh -5 and DAGLB inh -4.
Cc1c(N/C=C/C(=O)C(F)(F)F)c(=O)n(-c2ccccc2)n1C was read as CendR NRP1 mod -2, MT1-MMP act inh -2, beta cell repl 1, Myeloid diff 2 inactive, SENP1 inh -1 and DAGLB inh 0.
For COc1cc2nc(CN3CCC(C(O)(c4ccccc4)c4ccccc4)CC3)[nH]c(=O)c2cc1OC the results were CendR NRP1 mod -4, MT1-MMP act inh 2, beta cell repl -3, Myeloid diff 2 inactive, SENP1 inh -3 and DAGLB inh 2.
Screening CCN1C[C@@H]2[C@@H]3C(=O)N(Cc4ccccc4)C(=O)[C@@H]3[C@](CC)(C1=O)N2C(=O)c1ccc(Cl)c(Cl)c1 returned CendR NRP1 mod 22, MT1-MMP act inh -1, Myeloid diff 2 inactive, SENP1 inh 2 and DAGLB inh 0.
